ChEMBL document CHEMBL1125624, “Identification and exploitation of the sigma-opiate pharmacophore” (J Med Chem, 1991)

target: Sigma non-opioid intracellular receptor 1 (Rattus norvegicus, UniProt Q9R0C9); experiment: Binding affinity towards sigma opioid receptor was determined in rat cerebral homogenate using [3H]haloperidol as radioligand
How it was run: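 Male Sprague-Dawley rat cerebellum was homogenized in 50 mM Tris-HCl pH 7.7 and spun at 39000g for 15 min, three times in all. At least nine competitor concentrations were run with 1 nM [3H]haloperidol plus 25 nM spiperone (to block D2) on 3 mg wet-weight tissue for 90 min. Nonspecific binding was taken with 10 µM DTG. GF/C filtration, scintillation counting; Ki ± SEM, minimum three determinations.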

Sigma non-opioid intracellular receptor 1, sequence (Q9R0C9 whole entry): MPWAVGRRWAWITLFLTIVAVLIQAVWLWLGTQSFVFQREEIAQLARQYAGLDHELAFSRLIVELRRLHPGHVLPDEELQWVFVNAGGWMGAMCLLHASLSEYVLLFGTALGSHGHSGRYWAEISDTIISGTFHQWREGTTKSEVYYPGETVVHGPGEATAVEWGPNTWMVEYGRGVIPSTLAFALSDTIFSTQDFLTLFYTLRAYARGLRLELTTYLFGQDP

| SMILES | Ki [nM] |
| --- | --- |
| C[C@@H](Cc1ccccc1)N(C)CCc1ccccc1 | 16 |
| C[C@H](Cc1ccccc1)NCCc1ccccc1 | 46 |
| C[C@H](Cc1ccccc1)NCCOc1ccccc1 | 32 |
| CC(N)Cc1ccccc1 (racemic) [AMPHETAMINE] | > 50000 |
| C[C@@H](Cc1ccccc1)NCCc1ccccc1 | 4.8 |
| C[C@H](Cc1ccccc1)NCCCc1ccccc1 | 14 |
| C[C@H](Cc1ccccc1)NCC1CC1 | 664 |
| C[C@H](Cc1ccccc1)NCc1ccccc1 [N-BENZYLAMPHETAMINE] | 103 |
| C[C@H](Cc1ccccc1)NCCC(=O)c1ccccc1 | 73 |
| CC(Cc1ccccc1)NCCCCc1ccccc1 (racemic) | 3.9 |
